Experimental data from PubChem BioAssay AID504414 (Broad Institute, 2011).
In all, about 330,000 compounds went through this assay and about 55 (0.02%) were called active. The sample holds actives, similar compounds and a random draw of the others, so the mix is not that of the screen.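 The calls were made as follows: active = highest replicate inhibition of at least 40%; inactive = the rest.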

Molecular target: Golgi-associated PDZ and coiled-coil motif-containing protein (Homo sapiens) (UniProt Q9HD26)
Assay: disruption of CAL PDZ-reporter peptide interaction – biochemical, fluorescence polarization, Cer-tagged CAL PDZ, HTS, primary screen (AID 504414);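 also: plate controls were DMSO neutral control wells for no effect and unlabeled competitor peptide control wells for full effect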
Settings: purified CAL PDZ, TMR-peptide fluorescence polarization, 1 h; at 20 µM; stronger effect = higher value
In short: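 material = purified tagged CAL PDZ domain construct (CerCALP) | compound dosing = 20 µM, one dose | times = 1 h at RT | measured by = fluorescence polarization from S- and P-plane intensities, G-factor corrected | read-out = inhibition from polarization loss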

inhibition, inactive:
CC(=O)c1c(O)cc2n(c1=O)-c1ccc(Cl)cc1C2(C)C -2.37%
Nc1cc2c(cc1Br)-c1ccc(F)cc1C2=O -0.277%
CCN(C(=O)Cc1nc(N)n[nH]1)C1(C(=O)Nc2ccccc2)CCCCC1 -0.615%
O=C(Nc1ccc(C2CC2(Cl)Cl)cc1)c1cccc([N+](=O)[O-])c1 (stereo unspecified) 8.41%
Nn1c(SCc2ccccc2)nnc1C1CCCCC1 -0.356%
COC(=O)[C@H]1Cc2cnoc2C[C@]1(C)C(=O)O -1.94%
O=C(Nc1ccc2c(c1)nc1n2CCCCC1)c1cc(S(=O)(=O)N2CCOCC2)ccc1Cl -2.81%
CN(C)S(=O)(=O)c1ccc(N/C=C(\[N+](=O)[O-])S(=O)(=O)c2ccccc2)cc1 0.264%
S=c1[nH]cc(-c2ccc(Cl)cc2)n1-c1ccccc1 -1.13%
O=C(Nc1ccc(F)c([N+](=O)[O-])c1)C1CCCO1 (stereo unspecified) 0.3%
O=C(CCl)NNc1cccc(Cl)n1 -0.466%
Cc1ccccc1N1C(=O)C2ON(c3ccccc3)C(c3ccncc3)C2C1=O (stereo unspecified) -1.2%
O=C1CSc2ccc(S(=O)(=O)NCc3ccccc3)cc2N1 -0.383%
Cc1ccc(C(=O)NNC(=O)OC(C)(C)C)c(Cl)c1 -1.58%
CSc1ccc(Cl)c(C(=O)OCC(=O)N2CC(C)OC(C)C2)c1 (stereo unspecified) 1.25%
CC1CN(C(=S)Nc2ccc(Br)cc2Cl)CC(C)O1 (stereo unspecified) 0.196%
Cc1ccc(S(=O)(=O)N(CC(O)CN2C(=O)NC(C)(C)C2=O)c2cccc([N+](=O)[O-])c2)cc1 (stereo unspecified) -1.82%
C=CCN1C(=O)C(O)(CC(=O)c2ccccn2)c2ccccc21 (stereo unspecified) 0.0287%
C=CCOc1c2ccc(C(=O)N(CC)c3ccc(OC)cc3)cc2nn1C -0.978%
Cc1c[n+]([O-])ccc1[N+](=O)[O-] 0.378%
Cc1onc(-c2c(F)cccc2Cl)c1C(=O)N(C)CC(=O)Nc1cccc(F)c1 -1.86%
O=C(O)C1C2C=CC(O2)C1C(=O)Nc1ccccn1 (stereo unspecified) 0.325%
O=C(C1CC(=O)N(C2CCCCC2)C1)N1CCN(c2ccccc2)CC1 (stereo unspecified) -3.07%
Cc1ccc(CNC(=O)C(=O)c2cn(CC(=O)N3CCOCC3)c3ccccc23)cc1 -0.774%
CSCC[C@H](NC(=O)NCc1cccs1)C(=O)O 1.04%
CN(C)S(=O)(=O)c1ccc(N2CCCC2)c(C(=O)Nc2ccc(Br)cc2F)c1 0.123%
Cc1ccccc1NC(=O)CCOc1ccccc1 -0.379%
COc1cc(C2C(C(=O)c3sc(C)nc3C)=C(O)C(=O)N2CCN(C)C)cc(OC)c1OC (stereo unspecified) 0.746%
COc1ccc(N(CC(=O)N2CCOCC2)S(=O)(=O)c2ccccc2)cc1Cl -0.969%
CCOC(=O)c1nc(-c2ccc3c(c2)OCO3)[nH]c1C -0.475%
COc1cc2ccccc2cc1C(=O)Nc1ccc(NC(=O)c2cccs2)cc1 -1.38%
O=C(CN(CC1CCCO1)C(=O)CNS(=O)(=O)c1ccc(Cl)cc1)NCc1ccccc1 (stereo unspecified) -2.47%
Cc1cccc(N2Cc3ccccc3C2=NC(=O)c2ccc(Cl)nc2)c1 -3%
COc1ccc(Cn2c(-c3ccc(Cl)cc3)c[n+]3ccccc23)cc1 -2.82%
Cc1ccc(C(=O)NN(CCC#N)C2=NS(=O)(=O)c3ccccc32)cc1 -0.552%
CC(C)(C)C(=O)Nc1ccc(-c2cn3cccnc3n2)cc1 -1.11%
O=C(C1CCCO1)N1CCN(S(=O)(=O)c2ccc(Br)cc2)CC1 (stereo unspecified) -0.919%
COc1ccccc1N(CC(=O)NC1CCCC1)C(=O)C1(C)CC(=O)N=C2C=CC(C)=CN21 (stereo unspecified) -1%
COc1ccc(-c2cc(C(=O)N(C)CC(=O)Nc3ccccc3Cl)c3ccccc3n2)cc1OC -0.623%
O=C1CS(=O)CN1c1ccc(Oc2ccccc2)cc1 (stereo unspecified) -2.68%
CC(=O)c1ccc(NC(=O)C(C)OC(=O)c2ccc(NS(=O)(=O)c3ccc4[nH]c(=O)[nH]c4c3)cc2)cc1 (stereo unspecified) 1.56%
COc1cc2c(cc1OC)C1C(=O)c3cc(OS(C)(=O)=O)c(OC)cc3C1N(C)C2=O (stereo unspecified) -0.086%
CCCCN(C)c1ccc([N+](=O)[O-])cc1 -3.03%
O=S(=O)(NC1CCCCC1N1CCC(O)CC1)c1ccc(Cl)cc1 (stereo unspecified) -0.646%
CCN(CC)CCN1C(=O)C2C(C(=O)Nc3ccc(Br)cc3)C3C=CC2(O3)C1C(=O)NC1CCCCC1 (stereo unspecified) 0.206%
CCOCCCNC(=O)C(NC(=O)CNC(=O)c1ccccc1)c1ccc(OC)cc1 (stereo unspecified) -0.316%
COc1ccccc1-n1ccnc(SCC(=O)NC2CCCCC2)c1=O -0.307%
Cc1cc(C)n(CC(C)NCc2c(C(=O)N3CCOCC3)nc3c(C)cccn23)n1 (stereo unspecified) 0.659%
CCN(CC)c1ccc(C(=O)c2cnc(/N=C/N(C)C)s2)cc1 -0.472%
COCCNC(=O)/C(C#N)=C/c1nc(N(C)C)n(-c2ccc(F)cc2)c1Cl -6.48%
CCCOP(=O)(c1ccc(N(C)C)cc1)C(O)c1cc(OC)c(OC)c(OC)c1 (stereo unspecified) -2.28%
CCc1cccc(NC(=S)N(CCN(C)C)C2CCN(C(C)C)CC2)c1 -0.435%
COC(=O)c1cc(NC2c3ccccc3C(=O)N2c2ccc(Cl)cn2)cc(C(=O)OC)c1 (stereo unspecified) 1.56%
COc1ccc(CCN(C)C(=O)C23CC4CC(CC(Cl)(C4)C2)C3)cc1OC -1.39%
CCOc1ccc2sc(NS(=O)(=O)c3ccc(N)cc3)nc2c1 -2.52%
CN(C)c1ccc(CNC2C3CC4CC(C3)CC2C4)cc1 (stereo unspecified) -1.31%
CCC(C(=O)NC1CCCCC1)N(C(=O)c1snc(C(N)=O)c1N)c1ccc(OC)cc1OC (stereo unspecified) -1.96%
CCN(CC)C(=O)CS(=O)CC(=O)Nc1cc(OCCOC)c(Cl)cc1Cl (stereo unspecified) -0.37%

inhibition, active:
COc1cc(NC(=O)c2cccs2)ccc1NC(=O)c1ccccc1Cl 52%
COCCN(C(=S)Nc1ccccc1OC)C1CCN(C(C)C)CC1 61.8%
CCCCCc1nnc(NC(=O)c2ccc(=O)n(C)n2)s1 176%
